{"data": "Measurements of several laboratories", "read-out": "metabolic stability", "host": "human", "note": "Compare with care: the assays were run in different laboratories."}
{"Compound": "CCOc1ccc2ccc(=O)oc2c1", "sample": "hepatocytes", "tested at": "1 µM", "half-life [min]": 11.4}
{"Compound": "O=c1ccc2ccc(O)cc2o1", "sample": "liver microsomes", "half-life [min]": 1.85}
{"Compound": "CC(C)Oc1ccc(S(=O)(=O)c2ccc(Oc3cc(OCC(N)=O)c(C(=O)C(Cl)Cl)cc3[N+](=O)[O-])cc2)cc1", "sample": "liver microsomes", "tested at": "20 µM", "half-life [min]": 46.7}
{"Compound": "O=C1CC[C@H](N2Cc3cc(N4CCN(CC5CCN(c6ccc([C@@H]7c8ccc(O)cc8CC[C@@H]7c7ccccc7)cc6)CC5)CC4)ccc3C2=O)C(=O)N1", "sample": "hepatocytes", "tested at": "1 µM", "half-life [min]": 53.8}
{"Compound": "CC(C)[N+](C)(CCOC(=O)C1c2ccccc2Oc2ccccc21)C(C)C", "sample": "plasma", "half-life [min]": 25.8}
{"Compound": "CCOc1ccc(NC(C)=O)cc1", "sample": "liver microsomes", "half-life [min]": 67.1}
{"Compound": "O=C(c1ccc(F)cc1)C1CCN(CCn2c(=O)[nH]c3ccccc3c2=O)CC1", "sample": "liver microsomes", "half-life [min]": 35.4}
{"Compound": "CCC(CC)COC(=O)[C@H](C)N[P@@](=O)(OC[C@@H]1C[C@@H](O)[C@H](n2cnc3c(N)ncnc32)O1)Oc1ccccc1", "sample": "liver microsomes", "tested at": "1 µM", "half-life [min]": 0.67}
{"Compound": "O=c1ccc2cc(O)ccc2o1", "sample": "liver microsomes", "tested at": "20 µM", "half-life [min]": 63.5}
{"Compound": "COc1ccc([C@@H]2Sc3ccccc3N(CCN(C)C)C(=O)[C@@H]2OC(C)=O)cc1", "sample": "liver microsomes", "half-life [min]": 53.5}
{"Compound": "O=c1ccc2ccc(O)cc2o1", "sample": "hepatocytes", "tested at": "1 µM", "half-life [min]": 12.4}
{"Compound": "Nc1ncnc2c1ncn2[C@@H]1O[C@H](CO)C[C@H]1O", "sample": "liver microsomes", "tested at": "1 µM", "half-life [min]": 12.3}
{"Compound": "CC1(CN)CCN(c2cnc3c(Sc4ccncc4Cl)n[nH]c3n2)CC1", "sample": "liver microsomes", "half-life [min]": 36.7}
{"Compound": "CSc1ncc(Br)c(C(=O)N[C@@H](CCC(=O)O)C(=O)N[C@@H](Cc2ccc3ccccc3c2)C(=O)N[C@@H](CC(C)C)C(=O)N[C@@H]2C[C@H]2c2ccccc2)n1", "sample": "plasma", "half-life [min]": 1900}
{"Compound": "CCC(CC)COC(=O)[C@H](C)N[P@](=O)(OC[C@@H]1C[C@@H](O)[C@H](n2cnc3c(N)nc(F)nc32)O1)Oc1ccccc1", "sample": "liver microsomes", "tested at": "1 µM", "half-life [min]": 1.42}
